Experiments:
[1] = Acute toxicity in ip dosed mouse; type: organism-based; conditions: in vivo
[2] = Antitumor activity against mouse Ridgeway osteogenic sarcoma cells allografted in mouse at 0.5 to 0.8 mg/kg/day, ip; type: functional; conditions: route intraperitoneal
Outline: (§1)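 Sulfate salts given ip on days 1-9 against ROS and GLS in mice; tumor growth scored as percent inhibition versus controls (+++ = 75-100%, ++ = 50-75%, ± = under 25%).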

[3] = Antitumor activity against mouse Gardner lymphosarcoma cell allografted in mouse at 0.5 to 0.8 mg/kg/day, ip; type: functional; conditions: route intraperitoneal; outline: as §1
P388 [4] = test: Antitumor activity against mouse P388 cells allografted in mouse assessed as increase in life span at 0.18 mg/kg/day, ip administered from day 1 to day 9 relative to untreated control; type: functional; conditions: route intraperitoneal
Outline: (§2)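 P388 ascites implanted ip in mice, 10 animals per group. Sulfate salts given ip either daily on days 1-9 or as a single dose on day 1. Median life span was calculated using all deaths and survivors. Percent increase in life span was taken over untreated controls. The highest nontoxic dose was noted.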

P388 [5] = test: Antitumor activity against mouse P388 cells allografted in mouse assessed as increase in life span at 9 mg/kg/day, ip after 1 day; type: functional; conditions: 24 h, route intraperitoneal; outline: as §2
P388 [6] = test: Antitumor activity against mouse P388 cells allografted in mouse assessed as increase in life span at 6 mg/kg/day, ip after 1 day; type: functional; conditions: 24 h, route intraperitoneal; outline: as §2
P388 [7] = test: Antitumor activity against mouse P388 cells allografted in mouse assessed as increase in life span at 4 mg/kg/day, ip after 1 day; type: functional; conditions: 24 h, route intraperitoneal; outline: as §2
P388 [8] = test: Antitumor activity against mouse P388 cells allografted in mouse assessed as increase in life span at 1.8 mg/kg/day, ip after 1 day; type: functional; conditions: 24 h, route intraperitoneal; outline: as §2
P388 [9] = test: Antitumor activity against mouse P388 cells allografted in mouse assessed as increase in life span at 1.7 mg/kg/day, ip after 1 day; type: functional; conditions: 24 h, route intraperitoneal; outline: as §2
[10] = Toxicity in ip dosed mouse allografted with mouse p388 cells administered from day 1 to day 9; type: organism-based; conditions: in vivo, read-out: MNTD; outline: as §2
[11] = Toxicity in ip dosed mouse allografted with mouse p388 cells after 1 day; type: organism-based; conditions: in vivo, read-out: MNTD; outline: as §2
[12] = Antitumor activity against mouse Ridgeway osteogenic sarcoma cells allografted in mouse at 0.3 to 0.4 mg/kg/day, ip; type: functional; conditions: route intraperitoneal
Outline: (§3)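 Ridgeway osteogenic sarcoma and Gardner lymphosarcoma in mice, with sulfate salts given ip daily on days 1-9. Tumor growth inhibition versus controls scored in bands: +++ = 75-100%, ++ = 50-75%, ± = under 25%.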

[13] = Antitumor activity against mouse Gardner lymphosarcoma cell allografted in mouse at 0.3 to 0.4 mg/kg/day, ip; type: functional; conditions: route intraperitoneal; outline: as §3
[14] = Antitumor activity against mouse P1534(J) cells allografted in mouse assessed as tumor growth inhibition at 0.2 mg/kg/day, ip administered from day 1 to day 9 relative to unreated control; type: functional; conditions: P1534J, route intraperitoneal, read-out: TGI
Outline: (§4)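 P1534(J) leukemia implanted subcutaneously in mice. Sulfate salts given ip daily on days 1-9. Read-out was percent inhibition of tumor growth relative to untreated controls. The highest nontoxic dose was recorded.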

[15] = Antitumor activity against mouse P1534(J) cells allografted in mouse assessed as tumor growth inhibition at 0.1 mg/kg/day, ip administered from day 1 to day 9 relative to unreated control; type: functional; conditions: P1534J, route intraperitoneal, read-out: TGI; outline: as §4
[16] = Toxicity in ip dosed mouse allografted with mouse P1534(J) cells administered from day 1 to day 9; type: organism-based; conditions: in vivo, read-out: MNTD; outline: as §4
P388 [17] = test: Antitumor activity against mouse P388 cells allografted in mouse assessed as increase in life span at 0.6 mg/kg/day, ip administered from day 1 to day 9 relative to untreated control; type: functional; conditions: route intraperitoneal; outline: as §2
P388 [18] = test: Antitumor activity against mouse P388 cells allografted in mouse assessed as increase in life span at 0.4 mg/kg/day, ip administered from day 1 to day 9 relative to untreated control; type: functional; conditions: route intraperitoneal; outline: as §2
P388 [19] = test: Antitumor activity against mouse P388 cells allografted in mouse assessed as increase in life span at 0.27 mg/kg/day, ip administered from day 1 to day 9 relative to untreated control; type: functional; conditions: route intraperitoneal; outline: as §2
B16 [20] = test: Antitumor activity against mouse B16 cells allografted in C57Bl/6 mouse assessed as mean survival time at 0.9 mg/kg/day, ip administered on day 1, 5 and 9 (reference value: 24.6 days); type: functional; conditions: route intraperitoneal
B16 [21] = test: Antitumor activity against mouse B16 cells allografted in C57Bl/6 mouse assessed as mean survival time at 1.2 mg/kg/day, ip administered on day 1, 5 and 9 (reference value: 24.6 days); type: functional; conditions: route intraperitoneal
B16 [22] = test: Antitumor activity against mouse B16 cells allografted in C57Bl/6 mouse assessed as mean survival time at 0.6 mg/kg/day, ip administered on day 1, 5 and 9 (reference value: 24.6 days); type: functional; conditions: route intraperitoneal
B16 [23] = test: Antitumor activity against mouse B16 cells allografted in C57Bl/6 mouse assessed as mean survival time at 0.3 mg/kg/day, ip administered on day 1, 5 and 9 (reference value: 24.6 days); type: functional; conditions: route intraperitoneal
B16 [24] = test: Antitumor activity against mouse B16 cells allografted in C57Bl/6 mouse assessed as mean survival time at 0.15 mg/kg/day, ip administered on day 1, 5 and 9 (reference value: 24.6 days); type: functional; conditions: route intraperitoneal
B16 [25] = test: Antitumor activity against mouse B16 cells allografted in C57Bl/6 mouse assessed as increase in life span at 0.9 mg/kg/day, ip administered on day 1, 5 and 9 measured for 61 days relative to control; type: functional; conditions: route intraperitoneal
Outline: (§5)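 C57BL/6 mice implanted ip with 0.5 mL of B16 melanoma brei. Alkaloid sulfate salts given ip on days 1, 5, 9 or on days 5, 9, 13. Percent increase in life span measured against controls; experiment ended at 61 days.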

B16 [26] = test: Antitumor activity against mouse B16 cells allografted in C57Bl/6 mouse assessed as increase in life span at 1.2 mg/kg/day, ip administered on day 1, 5 and 9 measured for 61 days relative to control; type: functional; conditions: route intraperitoneal
B16 [27] = test: Antitumor activity against mouse B16 cells allografted in C57Bl/6 mouse assessed as increase in life span at 0.6 mg/kg/day, ip administered on day 1, 5 and 9 measured for 61 days relative to control; type: functional; conditions: route intraperitoneal; outline: as §5
B16 [28] = test: Antitumor activity against mouse B16 cells allografted in C57Bl/6 mouse assessed as increase in life span at 0.3 mg/kg/day, ip administered on day 1, 5 and 9 measured for 61 days relative to control; type: functional; conditions: route intraperitoneal; outline: as §5
B16 [29] = test: Antitumor activity against mouse B16 cells allografted in C57Bl/6 mouse assessed as increase in life span at 0.15 mg/kg/day, ip administered on day 1, 5 and 9 measured for 61 days relative to control; type: functional; conditions: route intraperitoneal; outline: as §5
B16 [30] = test: Antitumor activity against mouse B16 cells allografted in C57Bl/6 mouse assessed as mean survival time at 1.2 mg/kg/day, ip administered on day 5, […] (reference value: 21.5 days); type: functional; conditions: route intraperitoneal
B16 [31] = test: Antitumor activity against mouse B16 cells allografted in C57Bl/6 mouse assessed as mean survival time at 0.6 mg/kg/day, ip administered on day 5, […] (reference value: 21.5 days); type: functional; conditions: route intraperitoneal
B16 [32] = test: Antitumor activity against mouse B16 cells allografted in C57Bl/6 mouse assessed as mean survival time at 0.3 mg/kg/day, ip administered on day 5, […] (reference value: 21.5 days); type: functional; conditions: route intraperitoneal
B16 [33] = test: Antitumor activity against mouse B16 cells allografted in C57Bl/6 mouse assessed as mean survival time at 0.15 mg/kg/day, ip administered on day 5, […] (reference value: 21.5 days); type: functional; conditions: route intraperitoneal
B16 [34] = test: Antitumor activity against mouse B16 cells allografted in C57Bl/6 mouse assessed as increase in life span at 0.9 mg/kg/day, ip administered on day 5, 9 and 13 measured for 61 days relative to control; type: functional; conditions: route intraperitoneal; outline: as §5
B16 [35] = test: Antitumor activity against mouse B16 cells allografted in C57Bl/6 mouse assessed as increase in life span at 1.2 mg/kg/day, ip administered on day 5, 9 and 13 measured for 61 days relative to control; type: functional; conditions: route intraperitoneal
B16 [36] = test: Antitumor activity against mouse B16 cells allografted in C57Bl/6 mouse assessed as increase in life span at 0.6 mg/kg/day, ip administered on day 5, 9 and 13 measured for 61 days relative to control; type: functional; conditions: route intraperitoneal; outline: as §5
B16 [37] = test: Antitumor activity against mouse B16 cells allografted in C57Bl/6 mouse assessed as increase in life span at 0.3 mg/kg/day, ip administered on day 5, 9 and 13 measured for 61 days relative to control; type: functional; conditions: route intraperitoneal; outline: as §5
B16 [38] = test: Antitumor activity against mouse B16 cells allografted in C57Bl/6 mouse assessed as increase in life span at 0.15 mg/kg/day, ip administered on day 5, 9 and 13 measured for 61 days relative to control; type: functional; conditions: route intraperitoneal; outline: as §5
B16 [39] = test: Antitumor activity against mouse B16 cells allografted in C57Bl/6 mouse assessed as mean survival time at 0.9 mg/kg/day, ip administered on day 5, 9 and 13 (reference value: 21.5 days); conditions: route intraperitoneal
[40] = Antitumor activity against mouse Ridgeway osteogenic sarcoma cells allografted in mouse at 0.5 to 0.7 mg/kg/day, ip; type: functional; conditions: route intraperitoneal; outline: as §1
[41] = Antitumor activity against mouse Gardner lymphosarcoma cell allografted in mouse at 0.5 to 0.7 mg/kg/day, ip; type: functional; conditions: route intraperitoneal; outline: as §1
Blood = test: Biodistribution in po dosed rat blood using [3H]-labeled drug relative to Iv dosing; type: ADME, organism-based; conditions: in vivo

SMILES: CC[C@]1(O)C[C@@H]2C[C@](C(=O)OC)(c3cc4c(cc3OC)N(C)[C@H]3[C@@](O)(C(N)=O)[C@H](O)[C@]5(CC)C=CCN6CC[C@]43[C@@H]65)c3[nH]c4ccccc4c3CC[N+]([O-])(C2)C1
- LD50 [1]: > 10 mg/kg
- TGI [2]: 25%
- TGI [3]: 25%

SMILES: CC[C@]1(O)C[C@H]2CN(CCc3c([nH]c4ccccc34)[C@@](C(=O)OC)(c3cc4c(cc3OC)N(C)[C@H]3[C@@](O)(C(=O)OC)[C@H](O)[C@]5(CC)C=CCN6CC[C@]43[C@@H]65)C2)C1.O=S(=O)(O)O
- ILS at 0.18 mg/kg/day (P388 [4]): 136%
- ILS at 9 mg/kg/day (P388 [5]): > 263%
- ILS at 6 mg/kg/day (P388 [6]): 200%
- ILS at 4 mg/kg/day (P388 [7]): 218%
- ILS at 1.8 mg/kg/day (P388 [8]): 159%
- ILS at 1.7 mg/kg/day (P388 [9]): 154%
- MTD [10]: 0.6 mg/kg/day
- MTD at 24 h [11]: 9 mg/kg/day
- TGI [12]: 50%
- TGI [13]: 50%
- LD50 [1]: 5.8 mg/kg
- inhibition in vivo at 0.2 mg/kg/day [14]: 96%
- inhibition in vivo at 0.1 mg/kg/day [15]: 41%
- MTD [16]: 0.2 mg/kg/day
- ILS at 0.6 mg/kg/day (P388 [17]): > 263%
- ILS at 0.4 mg/kg/day (P388 [18]): > 263%
- ILS at 0.27 mg/kg/day (P388 [19]): 181%
- MST (B16 [20]): 45.3 days
- MST (B16 [21]): 41.5 days
- MST (B16 [22]): 51.5 days
- MST (B16 [23]): 49.3 days
- MST (B16 [24]): 42.1 days
- ILS at 0.9 mg/kg/day (B16 [25]): 84%
- ILS at 1.2 mg/kg/day (B16 [26]): 69%
- ILS at 0.6 mg/kg/day (B16 [27]): 109%
- ILS at 0.3 mg/kg/day (B16 [28]): 100%
- ILS at 0.15 mg/kg/day (B16 [29]): 71%
- MST (B16 [30]): 45.2 days
- MST (B16 [31]): 41.1 days
- MST (B16 [32]): 41.1 days
- MST (B16 [33]): 33.7 days
- ILS at 0.9 mg/kg/day (B16 [34]): 126%
- ILS at 1.2 mg/kg/day (B16 [35]): 110%
- ILS at 0.6 mg/kg/day (B16 [36]): 91%
- ILS at 0.3 mg/kg/day (B16 [37]): 91%
- ILS at 0.15 mg/kg/day (B16 [38]): 57%
- MST (B16 [39]): 48.7 days

SMILES: CC[C@]1(O)C[C@H]2CN(CCc3c([nH]c4ccccc34)[C@@](C(=O)OC)(c3cc4c(cc3OC)N(C)[C@H]3[C@@](O)(C(N)=O)[C@H](O)[C@]5(CC)CCCN6CC[C@]43[C@@H]65)C2)C1.O=S(=O)(O)O
- TGI [40]: 50%
- TGI [41]: 50%

SMILES: CC[C@]1(O)C[C@@H]2CN(CCc3c([nH]c4ccccc34)[C@@](C(=O)OC)(c3cc4c(cc3OC)N(C)[C@H]3[C@@](O)(C(N)=O)[C@H](O)[C@]5(CC)C=CCN6CC[C@]43[C@@H]65)C2)C1 [VINDESINE]
- Drug uptake (Blood): 1%

Reference: ChEMBL document CHEMBL3272325, “Structure-activity relationships of dimeric Catharanthus alkaloids. 1. Deacetylvinblastine amide (vindesine) sulfate” (J Med Chem, 1978)
